Data set [1] relates to TNF-α–induced IKKβ-mediated NF-κB activation. Description: Dual luciferase assay-based screen of quinoxaline analogs. Format: cell-based. Conditions: relative to parent analog / 13-197. The method, boiled down:
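Dual-luciferase NF-κB reporter screen of quinoxaline analogs against TNF-α–stimulated, IKKβ-mediated NF-κB activation. Two reference compounds, the parent quinoxaline and an allosteric IKKβ inhibitor, served as controls marking the ends of the activity range. n = 4, reported as average ± SEM. P values from a two-tailed Student's t test.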

A short description of data set [2]: Metabolic stability in human liver S9 fraction. Format: in vitro ADME.
In another data set the test system is NF-κB pathway proteins. Description: Western blot of NF-κB pathway proteins in MiaPaCa2 cells, 6 h. Format: cell-based, human. Conditions: MiaPaCa2, 6h, dose-response.
A further data set deals with MAP3K12. Conditions: cited from earlier work.
Data set [3] addresses T1, IKKβ (Homo sapiens, UniProt O14920).
T1 sequence (O14920 1-756): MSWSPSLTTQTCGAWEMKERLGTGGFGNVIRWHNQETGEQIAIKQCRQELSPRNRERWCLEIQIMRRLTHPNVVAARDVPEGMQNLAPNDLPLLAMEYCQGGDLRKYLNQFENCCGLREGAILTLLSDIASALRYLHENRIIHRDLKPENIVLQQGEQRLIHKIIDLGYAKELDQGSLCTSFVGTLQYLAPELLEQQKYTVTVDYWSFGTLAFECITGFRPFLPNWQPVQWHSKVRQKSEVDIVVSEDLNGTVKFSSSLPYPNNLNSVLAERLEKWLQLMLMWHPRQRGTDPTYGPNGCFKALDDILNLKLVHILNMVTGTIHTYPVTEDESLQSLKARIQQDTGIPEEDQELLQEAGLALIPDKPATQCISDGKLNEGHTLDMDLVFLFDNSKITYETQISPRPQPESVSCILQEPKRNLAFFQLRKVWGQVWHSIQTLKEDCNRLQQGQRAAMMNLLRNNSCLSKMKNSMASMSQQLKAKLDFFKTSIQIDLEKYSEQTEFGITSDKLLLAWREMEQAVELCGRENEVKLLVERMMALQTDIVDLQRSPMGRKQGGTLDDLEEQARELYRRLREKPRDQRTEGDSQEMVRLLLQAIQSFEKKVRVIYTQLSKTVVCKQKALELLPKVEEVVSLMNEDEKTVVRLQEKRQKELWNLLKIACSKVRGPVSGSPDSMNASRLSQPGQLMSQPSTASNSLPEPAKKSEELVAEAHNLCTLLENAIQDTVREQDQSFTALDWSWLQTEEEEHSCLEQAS
Briefly: KinomeSCAN binding to IKKβ.

In data set [4] the target is T1, IKKβ. Description: 10-point dose-response IKKβ kinase activity assay. The format is biochemical.
For data set [5], the system named is 328 kinase-associated peptides that correspond to 254 kinases. Description: KiNativ kinome profiling dose-response in PANC1 lysate. Format: binding. Conditions: PANC1 cell lysates, 1.25-10 μM. A digest of the protocol: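 KiNativ kinome profiling done as a dose-response in PANC1 cells. Test compound was used at 1.25, 2.5, 5, 7.5 and 10 μM. Each kinase inhibited was recorded at each concentration.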

A further data set concerns p-IKKβ. Briefly: p-IKKβ levels in MiaPaCa2 cells. The format is cell-based. Particulars: Homo sapiens, MIA PaCa-2, read-out: IC50 for reduction of p-IKKβ levels.
Data set [6] has as its system TNF-α–induced MAP3K1-IKKβ–mediated NF-κB activity. Briefly: HeLa luciferase reporter under NF-κB response element. Format: cell-based.
The subject of data set [7] is TNF-α–induced MAP3K1-IKKβ–mediated NF-κB activation. Format: cell-based. Particulars: MAP3K1-WT transfected HeLa, TNF-α 20 ng/mL, 6 h.
Another data set relates to MAP3K1-WT–induced p-IKKβ. Briefly: Western blot of MAP3K1-WT transfected HeLa cells. Format: cell-based.
In data set [8] the test system is T3M4 orthotopic pancreatic tumors. Description: T3M4 orthotopic xenograft model. The format is in vivo, athymic nude mice. Particulars: 40 mg/kg, by mouth.
The nature of data set [9]: Oral and intravenous dose pharmacokinetic studies in mice. Conditions: mouse, in vivo.

Like-named read-outs stand apart in the source and are kept apart here.

The values below come from PMC9170026 (Proceedings of the National Academy of Sciences of the …, 2022).

As for `Cn1cc(-c2cnc3ccc(NC(=O)Nc4ccccc4Br)cc3n2)cn1` [analog 13], the “inhibition of TNF-α–induced IKKβ-mediated NF-κB activity (SAR screen)” value (shortened to “inhibition … (SAR screen)”) in data set [1] is “reduced the activity”.

Take `Cn1cc(-c2cnc3ccc(NC(=O)Nc4cccc(Br)c4)cc3n2)cn1` [compound 12]: the “inhibition … (SAR screen)” value in [1] is reported as “further improved the activity”. Besides, the “improvement of t1/2 (stability) over 13-197” value in data set [2] is listed as “four-fold better”. In the data set on NF-κB pathway proteins, the Bcl-xL levels entry is recorded as “no change in Bcl-xL”, the IκBα phosphorylation entry was “inhibited IκBα phosphorylation in a dose-dependent manner” and the Mcl-1 levels result is reported as “robust reduction in Mcl-1 levels”.

Turning to `Cn1cc(-c2cnc3ccc(NC(=O)Nc4ccc(Br)cc4)cc3n2)cn1` [analog 5], in data set [1], the “inhibition … (SAR screen)” value is given as “improved activity”.

As for `CC(C)n1nc(-c2cnc(N)c(OC(F)(F)F)c2)cc1C1[C@H]2CN(C3COC3)C[C@@H]12` (some centres unmarked) [DLK-In-1], the Ki at MAP3K12 is 3 nM.

With `Cn1cc(-c2cnc3ccc(NC(=O)Nc4ccc(F)c(Br)c4)cc3n2)cn1` [39-100], in data set [2], the “improvement of t1/2 (stability) over 13-197” value was approximately 8 fold. Moreover, the major metabolites entry in data set [2] (2h post-incubation) was “demethylated, glucuronidated, and sulfated products”. In addition, the “in vitro IKKβ binding” value on IKKβ [3] is “did not bind”. Moreover, the “in vitro IKKβ binding” value on IKKβ [3] (listed as IKAM-1) is “inactive”. For the same compound, the “in vitro IKKβ enzymatic inhibition” value at IKKβ [4] is “inactive”. For the same compound, the kinome selectivity entry in data set [5] is listed as “selectively inhibits MAP3K1”. Also, the IC50 with p-IKKβ was determined as 2300 ± 200 nM. The “inhibition of TNF-α–induced NF-κB reporter activity” value in data set [6] is “selectively inhibited”. Besides, the “inhibition of TNF-α–induced MAP3K1-IKKβ–mediated NF-κB activation” value in [7] is “inhibited”. Moreover, the “MAP3K1-WT–induced p-IKKβ” value in the data set with MAP3K1-WT–induced p-IKKβ is given as “inhibited”. Also, in the data set on NF-κB pathway proteins, the Bcl-xL levels entry was “no change in Bcl-xL” and the IκBα phosphorylation entry is recorded as “inhibited IκBα phosphorylation in a dose-dependent manner”. Also, in [8], the “Ki67 and CD31+ tumor cells vs vehicle” value was “reduced Ki67 and CD31^+ tumor cells”; the “p-IKKβ expression in tumors (IHC) vs vehicle” value was “reduced expression of p-IKKβ”. Also, in data set [9], the “improvement in oral bioavailability over 13-197” value is approximately 12 fold.
